The record followed here is ChEMBL document CHEMBL1143463, “Potential antitumor agents: flavones and their derivatives from Linaria reflexa Desf” (Bioorg Med Chem Lett, 2005).

Structures are written as SMILES.

One experiment deals with ACHN. Briefly: In vitro inhibitory concentration against renal adenocarcinoma cell line (ACHN) in the presence of taxol. In kind it is functional, cell-based. Particulars: Homo sapiens. The procedure, abridged:
(§1)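 Cell lines grown in RPMI 1640 with 10% FBS, 1% L-glutamine and 1% penicillin/streptomycin at 37 °C in 5% CO2. Seeded at 2–5 × 10^4 cells/well and left 24 h, then exposed 48 h to serial dilutions at final 0.25–50 (DMSO vehicle), six replicates. Cells fixed with cold TCA, stained with SRB, and read at 564 nm. IC50 taken from % inhibition curves, three experiments, mean ± SD.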

The subject of another experiment is Caco-2. Nature of the experiment: In vitro inhibitory concentration against human colorectal adenocarcinoma Caco-2 cells in the presence of vinblastine sulfate salt. It counts as functional, cell-based. The essentials:
(§2)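 Cultured in DMEM with 10% FBS, 1% L-glutamine and 1% penicillin/streptomycin at 37 °C in 5% CO2. After 24 h attachment at 2–5 × 10^4 cells/well, cells were treated 48 h with serial dilutions at final 0.25–50 in DMSO-containing medium, six replicates. Survival measured by SRB staining of TCA-fixed cells at 564 nm against untreated control. IC50 from dose–response curves; three experiments, mean ± SD.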

Experiment [1] is described as follows: In vitro inhibitory concentration against human amelanotic melanoma cell line (C32) in the presence of vinblastine sulfate salt. It counts as functional. The procedure, abridged:
as §1

A further experiment deals with COR-L23. Briefly: In vitro inhibitory concentration against human carcinoma COR-L23 cells in the presence of vinblastine sulfate salt. In kind it is functional, cell-based. The essentials: as §1
A further experiment deals with MRC5. Briefly: In vitro inhibitory concentration against human fetal lung MRC-5 cell line in the presence of vinblastine sulfate salt. In kind it is functional, cell-based. The procedure, abridged: as §2
The subject of another experiment is HepG2. Briefly: In vitro inhibitory concentration against human hepatocellular carcinoma HepG-2 cells in the presence of vinblastine sulfate salt. It counts as functional, cell-based. The essentials:
as §2

By IC50 is commonly meant the concentration needed to halve the response being measured. On to `COc1ccc(-c2cc(=O)c3c(O)c(OC)c(O[C@@H]4OC(CO[C@@H]5OC(C)[C@H](O)[C@H](OC(C)=O)C5O)[C@@H](O)[C@H](O)C4O)cc3o2)cc1` (some centres undefined), for which the IC50 is 16.9 µM in the experiment with ACHN; 14 µM in the experiment on Caco-2; 21.5 µM in experiment [1]; 10.4 µM with COR-L23; above 75.3 µM in the experiment with MRC5; 10.9 µM in the experiment on HepG2.
Consider `COc1ccc(-c2cc(=O)c3c(O)c(OC)c(O[C@@H]4OC(CO[C@@H]5OC(C)[C@H](OC(C)=O)[C@H](O)C5O)[C@@H](O)C(O)[C@@H]4O)cc3o2)cc1` (some centres undefined), for which the IC50 was 11.2 µM in the experiment on ACHN; 8.01 µM with Caco-2; 12.6 µM in experiment [1]; 5.17 µM with COR-L23; above 75.3 µM in the experiment with MRC5; 23.2 µM in the experiment with HepG2.
Regarding `C[C@]12O[C@H]1[C@@H](O)[C@]1(O)C=CO[C@@H](O[C@@H]3O[C@H](CO)[C@@H](O)[C@H](O)[C@H]3O)[C@@H]12` [ANTIRRHINOSIDE], the IC50 (in the experiment on ACHN; in the experiment on Caco-2; in experiment [1]; in the experiment with COR-L23; in the experiment on MRC5; in the experiment on HepG2) was above 138 µM in each case.
On to `COc1ccc(-c2cc(=O)c3c(O)c(OC)c(O[C@@H]4OC(CO[C@@H]5OC(C)[C@H](O)[C@H](O)C5OC(C)=O)[C@@H](O)[C@H](O)C4O)cc3o2)cc1` (some centres undefined) [ISOLINARIIN A], for which the IC50 in the experiment with ACHN was 14 µM; in the experiment on Caco-2, 8.54 µM; in experiment [1], 11.8 µM; in the experiment with COR-L23 it was 6.68 µM; with MRC5, above 75.3 µM; in the experiment with HepG2 it was 16.4 µM.
With `COc1ccc(-c2cc(=O)c3c(O)c(OC)c(O)cc3o2)cc1` [PECTOLINARIGENIN], the IC50 in experiment [1] was 7.02 µM; in the experiment on MRC5, above 159 µM.
With `COc1ccc(-c2cc(=O)c3c(O)c(OC)c(O[C@@H]4O[C@H](CO[C@@H]5O[C@@H](C)[C@H](O)[C@@H](O)[C@H]5O)[C@@H](O)[C@H](O)[C@H]4O)cc3o2)cc1` [PECTOLINARIN], the half-inhibitory concentration (IC50) in experiment [1] was 7.17 µM; in the experiment with MRC5, above 80.3 µM; with HepG2, 14.1 µM.
